Measured values published in ChEMBL document CHEMBL4261516, “Design, synthesis and pharmacological evaluation of new 2-oxo-quinoline derivatives containing α-aminophosphonates as potential antitumor agents” (Medchemcomm, 2017).
Activity calls are given as the source filed them. The rule behind the calls is not given here.

How the values were obtained:
HepG2 [1] = assay: Induction of apoptosis in human HepG2 cells assessed as increase in release of mitochondrial cytochrome c into cytosol at 8 to 12 uM after 24 hrs by Western blot method; type: functional, cell-based
Method in brief: (§1)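 Treated HepG2 cells were lysed on ice in 1% SDS/Tris-HCl pH 7.5 buffer with EDTA, NaCl, PMSF, leupeptin and trypsin inhibitor, then cleared at 12,000 × g for 5 min. Protein was quantified by BCA, and 40–50 µg was run on 12% SDS-PAGE and blotted to PVDF. Membranes were blocked with 5% milk, incubated with primary antibody overnight at 4 °C and HRP secondary for 1 h. Detection by chemiluminescence with densitometry.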

HepG2 [2] = assay: Cell cycle arrest in human HepG2 cells assessed as accumulation at G2 phase at 12 uM after 48 hrs by propidium iodide staining-based flow cytometric method (reference value: 19.04%); type: functional
HepG2 [3] = assay: Induction of apoptosis in human HepG2 cells assessed as downregulation of Bcl-2 levels at 8 to 12 uM after 24 hrs by Western blot method; type: functional, cell-based; method in brief: as §1
HepG2 [4] = assay: Induction of apoptosis in human HepG2 cells assessed as upregulation of PARP levels at 8 to 12 uM after 24 hrs by Western blot method; type: functional, cell-based
HepG2 [5] = assay: Downregulation of cyclin B1 expression in human HepG2 cells after 48 hrs by Western blot method; type: functional, cell-based
HepG2 [6] = assay: Induction of apoptosis in human HepG2 cells assessed as necrotic cells at 8 uM after 24 hrs by annexin V/[…] staining-based fluorescent microscopic method (reference value: 0.28%); type: functional
HepG2 [7] = assay: Induction of apoptosis in human HepG2 cells assessed as viable cells at 10 uM after 24 hrs by annexin V/[…] staining-based fluorescent microscopic method (reference value: 91.31%); type: functional; conditions: HepG2, 24 h, read-out: Activity
HepG2 [8] = assay: Cell cycle arrest in human HepG2 cells assessed as accumulation at G2 phase at 10 uM after 48 hrs by propidium iodide staining-based flow cytometric method (reference value: 19.04%); type: functional
HepG2 [9] = assay: Induction of apoptosis in human HepG2 cells assessed as late apoptotic cells at 8 uM after 24 hrs by annexin V/[…] staining-based fluorescent microscopic method (reference value: 1.91%); type: functional
HepG2 [10] = assay: Induction of apoptosis in human HepG2 cells assessed as late apoptotic cells at 10 uM after 24 hrs by annexin V/[…] staining-based fluorescent microscopic method (reference value: 1.91%); type: functional
HepG2 [11] = assay: Induction of apoptosis in human HepG2 cells assessed as necrotic cells at 10 uM after 24 hrs by annexin V/[…] staining-based fluorescent microscopic method (reference value: 0.28%); type: functional
HepG2 [12] = assay: Cell cycle arrest in human HepG2 cells assessed as accumulation at G1 phase at 10 uM after 48 hrs by propidium iodide staining-based flow cytometric method (reference value: 50.47%); type: functional
HepG2 [13] = assay: Cell cycle arrest in human HepG2 cells assessed as accumulation at G2 phase at 8 uM after 48 hrs by propidium iodide staining-based flow cytometric method (reference value: 19.04%); type: functional
HepG2 [14] = assay: Induction of apoptosis in human HepG2 cells assessed as viable cells at 12 uM after 24 hrs by annexin V/[…] staining-based fluorescent microscopic method (reference value: 91.31%); type: functional; conditions: HepG2, 24 h, read-out: Activity
HepG2 [15] = assay: Induction of apoptosis in human HepG2 cells assessed as early apoptotic cells at 8 uM after 24 hrs by annexin V/[…] staining-based fluorescent microscopic method (reference value: 6.50%); type: functional
HepG2 [16] = assay: Induction of apoptosis in human HepG2 cells assessed as necrotic cells at 12 uM after 24 hrs by annexin V/[…] staining-based fluorescent microscopic method (reference value: 0.28%); type: functional
HepG2 [17] = assay: Cell cycle arrest in human HepG2 cells assessed as accumulation at S phase at 12 uM after 48 hrs by propidium iodide staining-based flow cytometric method (reference value: 30.49%); type: functional
SK-OV-3 = assay: Cytotoxicity against human SKOV3 cells after 48 hrs by MTT assay; type: functional, cell-based; conditions: SK-OV-3, 48 h
Method in brief: (§2)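 HepG2, SK-OV-3, NCI-H460 and HL 7702 lines grown as monolayers in DMEM with 10% FBS plus penicillin/streptomycin at 37 °C, 5% CO2. Exponentially growing cells were seeded and exposed to the indicated concentrations for 48 h. MTT was then added for 4 h at 37 °C, formazan was dissolved in DMSO, and OD was read at 490 nm. Each concentration was run in triplicate wells, with three independent runs per line.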

HepG2 [18] = assay: Induction of apoptosis in human HepG2 cells assessed as upregulation of caspase-3 levels at 8 to 12 uM after 24 hrs by Western blot method; type: functional, cell-based; method in brief: as §1
HepG2 [19] = assay: Upregulation of p53 expression in human HepG2 cells after 48 hrs by Western blot method; type: functional, cell-based
HepG2 [20] = assay: Cell cycle arrest in human HepG2 cells assessed as accumulation at S phase at 8 uM after 48 hrs by propidium iodide staining-based flow cytometric method (reference value: 30.49%); type: functional
NCI-H460 = assay: Cytotoxicity against human NCI-H460 cells after 48 hrs by MTT assay; type: functional, cell-based; conditions: NCI-H460, 48 h; method in brief: as §2
HepG2 [21] = assay: Induction of apoptosis in human HepG2 cells assessed as early apoptotic cells at 10 uM after 24 hrs by annexin V/[…] staining-based fluorescent microscopic method (reference value: 6.50%); type: functional
HepG2 [22] = assay: Cytotoxicity against human HepG2 cells after 48 hrs by MTT assay; type: functional, cell-based; conditions: HepG2, 48 h; method in brief: as §2
HepG2 [23] = assay: Induction of apoptosis in human HepG2 cells assessed as upregulation of reactive oxygen species generation at 10 uM by DCFH-DA/DAPI staining-based fluorescence microscopic method; type: functional, cell-based
HepG2 [24] = assay: Induction of apoptosis in human HepG2 cells assessed as late apoptotic cells at 12 uM after 24 hrs by annexin V/[…] staining-based fluorescent microscopic method (reference value: 1.91%); type: functional
HepG2 [25] = assay: Induction of apoptosis in human HepG2 cells assessed as upregulation of Bax levels at 8 to 12 uM after 24 hrs by Western blot method; type: functional, cell-based; method in brief: as §1
HepG2 [26] = assay: Disruption of mitochondrial membrane potential in human HepG2 cells at 10 uM after 12 hrs by JC1 staining-based fluorescent microscopic method; type: functional, cell-based
HepG2 [27] = assay: Induction of apoptosis in human HepG2 cells assessed as viable cells at 8 uM after 24 hrs by annexin V/[…] staining-based fluorescent microscopic method (reference value: 91.31%); type: functional; conditions: HepG2, 24 h, read-out: Activity
HepG2 [28] = assay: Induction of apoptosis in human HepG2 cells assessed as cell budding at 10 uM after 24 hrs by acridine orange/ethidium bromide staining-based fluorescent microscopic method; type: functional
Method in brief: (§3)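 Cells were plated at 5×10^4 cells/mL on sterile cover slips. Medium was replaced with fresh medium containing 10% FBS plus compound. After treatment, cover slips were inverted onto slides with acridine orange/ethidium bromide stain and viewed by fluorescence microscopy.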

HepG2 [29] = assay: Cell cycle arrest in human HepG2 cells assessed as accumulation at G1 phase at 12 uM after 48 hrs by propidium iodide staining-based flow cytometric method (reference value: 50.47%); type: functional
L02 = assay: Cytotoxicity against human HL-7702 cells after 48 hrs by MTT assay; type: cell-based; conditions: L02, 48 h; method in brief: as §2
HepG2 [30] = assay: Induction of apoptosis in human HepG2 cells assessed as pycnosis at 10 uM after 24 hrs by acridine orange/ethidium bromide staining-based fluorescent microscopic method; type: functional, cell-based; method in brief: as §3

For `CCOP(=O)(Cc1ccc(/N=C/c2cc3cc(C)ccc3[nH]c2=O)cc1)OCC`, the Activity (HepG2 [1]) was “Active”, the Activity (HepG2 [2]) was 46.77% and the Activity (HepG2 [3]) was “Active”. For the same compound, the Activity (HepG2 [4]) was “Active”, the Activity (HepG2 [5]) was “Dose-dependent effect” and the Activity (HepG2 [6]) was 2.9%. For the same compound, the viability at 10 µM (HepG2 [7]) was 56.3%, the Activity (HepG2 [8]) was 36.92% and the Activity (HepG2 [9]) was 15.49%. It also gave an Activity (HepG2 [10]) of 9.24%, an Activity (HepG2 [11]) of 0.12% and an Activity (HepG2 [12]) of 33.91%. The Activity (HepG2 [13]) was 34.68%, the viability at 12 µM (HepG2 [14]) was 44.5% and the Activity (HepG2 [15]) was 19.08%. For the same compound, the Activity (HepG2 [16]) was 0.57%, the Activity (HepG2 [17]) was 27.49% and the IC50 (SK-OV-3) was 34.8 µM. The Activity (HepG2 [18]) was “Active”, the Activity (HepG2 [19]) was “Dose-dependent effect” and the Activity (HepG2 [20]) was 30.01%. It also gave an IC50 (NCI-H460) of 39 µM, an Activity (HepG2 [21]) of 34.38% and an IC50 (HepG2 [22]) of 9.99 µM. For the same compound, the Activity (HepG2 [23]) was “Active”, the Activity (HepG2 [24]) was 11.83% and the Activity (HepG2 [25]) was “Active”. The Activity (HepG2 [26]) was “Active”, the viability at 8 µM (HepG2 [27]) was 62.5% and the Activity (HepG2 [28]) was “Active”. The Activity (HepG2 [29]) was 25.75%, the IC50 (L02) was greater than 100 µM and the Activity (HepG2 [30]) was “Active”.
